From PubChem BioAssay
FGF22 binding-1: binders of human FGF22 protein, primary screen, FGF22 synaptogenesis inhibitor project, biophysical, thermal shift, single point; activity (Tm shift, normalised), % at 9.99 µM; recombinant FGF22 thermal shift, SYPRO orange fluorescence; percent of sucrose octasulfate shift, DMSO zero; hit rate 1.5% among 340,000;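 active = mean Tm shift, scaled 0 neutral to 100 positive control, at about 1.3% or above, every replicate too, limit read from the data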
Target sequence (Q9HCT0 whole entry, looked up): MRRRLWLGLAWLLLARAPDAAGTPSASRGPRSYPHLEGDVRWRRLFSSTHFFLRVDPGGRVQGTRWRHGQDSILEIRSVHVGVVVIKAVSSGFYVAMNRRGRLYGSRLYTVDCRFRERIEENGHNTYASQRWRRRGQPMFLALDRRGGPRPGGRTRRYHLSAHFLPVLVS
Env fusion inh: inhibitors of HIV-1 Env-driven cell-cell fusion, primary screen, HeLa-JRFL effector, CEM21 target cells, luciferase | inhibition, % at 12.3 µM | hit rate 1.1% among 360,000;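 active = mean replicate inhibition score of at least 50 and every replicate individually at or above 50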;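 also: 0% = plate neutral controls and 100% = maraviroc near 300 nM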
S100A4 MyoIIA: inhibitors of S100A4-myosin IIA peptide binding, primary screen, biochemical, fluorescence polarization, TAMRA-MyoIIA peptide; inhibition, % at 10.7 µM; hit rate 0.14% among 360,000; AID 652163, 2013;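 active = mean inhibition of at least 70% across replicates, with every replicate also reaching that level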
Target sequence (P26447 whole entry, looked up): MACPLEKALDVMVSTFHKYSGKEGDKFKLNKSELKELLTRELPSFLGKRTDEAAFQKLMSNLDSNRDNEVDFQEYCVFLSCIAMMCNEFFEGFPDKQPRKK
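Material: S100A4 monomer protein | Medium: HEPES pH 7.2 with CaCl2, KCl, NaCl, DTT, Triton | Reagent: Labelled myosin peptide probe, 5 nM | Doses: One dose per compound | Times: 5 min incubation before reading | Benchmarks: Neutral control DMSO, positive control TFP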
E-sel inducer: E-selectin induction in HUVECs, primary screen, imaging, HUVEC, immunofluorescence imaging, single point | normalized: neutral wells 0, TNF-alpha wells 100 | hit rate 0.37% among 260,000 | activation, % at 7.58 µM;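 active = mean E-selectin-positive cell signal at least 10% of the positive control, reached in at least 60% of replicates, without over 20% cell loss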
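Assay system: HUVEC primary endothelial cells. Input: 3,000 HUVEC seeded per well. Doses: one compound dose added by pin transfer. Read-out basis: % PE-positive cells. Benchmarks: TNF-alpha high, DMSO low. Detection: immunofluorescence imaging. Buffer or medium: EGM-2, gelatin.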
CFTR F508del cor: F508del CFTR correction, initial screen, CFBE line, single point. hit rate 0.36% among 350,000. AID 720511, 2013. activity (quench increase), % at 7.58 µM. CFBE cells, YFP halide quenching; stimulated with forskolin plus potentiator P3; % fluorescence drop versus neutral controls;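 active = mean added fluorescence quench of at least 8% versus neutral control, with both replicates also reaching 8%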;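 also: cells transiently co-express mutant CFTR-F508del with the halide-sensitive YFP; corrector assay measuring rescue of mutant channel to the surface after 24 h compound exposure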
FGF22 binding-2: binders of human FGF22 protein, dose response, FGF22 synaptogenesis inhibitor project, biophysical, thermal shift, cherry-pick retest | shares compounds with FGF22 binding-1 | recombinant FGF22 thermal shift, SYPRO orange fluorescence | thermal shift activity, °C (ΔTm) at 38 µM | hit rate 2% among 1,000 | AID 720646, 2013;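 active = fitted rise in melting shift crosses a set limit at or below the top valid dose tested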
FGF22 TSA DP: binders of human FGF22 protein, dose response, FGF22 synaptogenesis inhibitor project, biophysical, thermal shift, dry powder; 50 tested, under 10 active; Thermal shift assay, SYPRO orange, melting temperature shift; Tm shift (activity), % at 38 µM; shares compounds with FGF22 binding-1;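 active = compounds whose fitted dose curve of melting temperature shift rises past a set threshold within the tested doses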
TSA no protein: compound-only thermal shift signal without protein, dose response, artefact control for FGF22 binder project, biochemical, cherry-picked samples, RT-PCR instrument | shares compounds with FGF22 binding-1 | compound-only SYPRO orange thermal shift counter-screen, no protein | AC50, µM (highest dose often 38 µM) | hit rate 2% among 1,000 | AID 743019, 2013;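 active = rising signal whose fitted curve reaches the 0.54 level within the top valid dose, showing a melting point, actives reach about 13 µM in these data; inactive = the rest, including activity in the opposite direction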; also: value is where the raw curve crosses a fixed level and not half-maximal
Numbers without * were called inactive; i = inactive; x = no result shown; [ ] = dose if it differs, or a comment. Compounds with a hit are over-represented: about 2.7% of the library has one in this group of screens.

SMILES | FGF22 binding-1 | Env fusion inh | S100A4 MyoIIA | E-sel inducer | CFTR F508del cor | FGF22 binding-2 | TSA no protein | others
COc1ccc(S(=O)(=O)N/N=c2\oc3c(OC)cccc3cc2S(=O)(=O)c2ccc(C)cc2)cc1OC | 1.7* | 3 | 2 | x | -2 | -0.042 | i
CC(=O)N1[C@@H](CO)[C@H](c2ccc(-c3ccccc3)cc2)[C@@H]1CNC(=O)C1CC1 | x | x | x | 0 | 3 | x | x
COCC(=O)N1[C@H](CO)[C@H](c2ccccc2)C12CN(C(=O)c1cccnc1)C2 | 0 | x | 13 | 0 | -4 | x | x
C[C@@H]1CN([C@@H](C)CO)C(=O)c2cc(/C=C/c3ccccc3)cnc2O[C@H]1CN(C)Cc1cccnc1 | 0 | 5[16.7 µM] | 4 | 1 | 0 | x | x
Cc1noc(C)c1S(=O)(=O)Nc1ccc2c(c1)CC(=O)N([C@H](C)CO)C[C@@H](C)[C@@H](CN(C)Cc1ccc(-c3ccccc3)cc1)O2 | 0 | 4[16.7 µM] | 25 | 1 | 0 | x | x
N#Cc1cccc(NC(=O)c2ccc(S(=O)(=O)N3CCOCC3)cc2)c1 | 2.7* | x | -6 | 0 | 1 | 0.11 | i
COc1ccc(NC(=O)[C@@H]2CCCN2C(=O)c2cccs2)cc1S(=O)(=O)N1CCCCC1 | 0 | x | -1 | 0 | -2 | x | x
CCc1cc(-c2n[nH]c(C)c2-c2ccc3c(c2)OCCO3)c(O)cc1O | x | x | x | x | x | x | x | FGF22 TSA DP=0
CCCCCCCCN1C(=O)[C@H](CC(=O)NCc2ccc(OC)c(OC)c2)C[C@@]2(C(=O)OC)CC(C)(C)CC=C12 | 0 | 46 | -3 | 1 | -3 | x | x
COc1cccc(C#Cc2ccc([C@H]3[C@H]4CN(S(=O)(=O)c5ccccc5C)CC(=O)N4[C@H]3CO)cc2)c1 | 1.4* | x | -5 | -1 | 4 | -0.078 | i
CCOC(=O)c1c(C)[nH]c(C)c1C(=O)COC(=O)/C=C/c1ccccc1[N+](=O)[O-] | 2.0* | x | -5 | -2 | -4 | -0.03 | i
CCc1ccc2nc(N)sc2c1 | 2.4* | -20 | -1 | x | 0 | -0.067 | i
N#Cc1ccc(NCC(=O)N2CCN(S(=O)(=O)c3ccccc3)CC2)cc1 | 0 | 4 | -2 | 0 | 3 | x | x
O=C(C[C@H]1C=C[C@H](NS(=O)(=O)c2ccc(F)cc2)[C@@H](CO)O1)NC1CCC1 | 0 | -2[16.7 µM] | 3 | 0 | -2 | x | x
OCCCNc1cc(-c2ccnc(Nc3cccc(Cl)c3)n2)ccn1 | 0 | 52 | 5 | 0 | -7 | x | x
Cc1nnc(N2C(=O)C(=O)/C(=C(/O)c3ccc4c(c3)OCCO4)C2c2ccc(F)cc2)s1 (stereo not given) | 0 | 4 | 6 | x | 0 | x | x
O=C(NCC[C@@H]1CC[C@@H](NS(=O)(=O)c2cccc(F)c2)[C@@H](CO)O1)Nc1cc(F)ccc1F | 0 | -6[16.7 µM] | 5 | 0 | -5 | x | x
O=C(N/N=C/c1c[nH]c2ccccc12)c1ccc2c(c1)OCCO2 | 1.6* | -156 | 2 | 0 | 1 | 0.013 | i
COc1cc(CCC(=O)OCC(=O)Nc2ccc(C)cc2Br)cc(OC)c1OC | 28* | -60 | 2 | 17 | -2 | 0.003 | i
Cc1noc(C)c1S(=O)(=O)Nc1ccc2c(c1)C(=O)N([C@@H](C)CO)C[C@@H](C)[C@@H](CN(C)S(C)(=O)=O)O2 | 0 | -6[16.7 µM] | -27 | -5 | 2 | x | x
COc1ccc(Cc2nnc(-c3ccccc3)o2)cc1 | 17* | -37 | -3 | 0 | 0 | 0.2 | i
COc1cc([N+](=O)[O-])ccc1NC(=O)Nc1ccc2c(c1)OCCO2 | 1.7* | -4 | 1 | x | -1 | 0.073 | i
COc1ccc(-c2cnc3c(c2)C(=O)N([C@H](C)CO)C[C@H](C)[C@H](CN(C)C(=O)C2CCCCC2)O3)cc1 | x | x | x | 0 | -1 | x | x
C[C@H](CO)N1C[C@H](C)[C@H](CN(C)Cc2ccc(Cl)c(Cl)c2)Oc2ccc(NS(=O)(=O)c3cn(C)cn3)cc2C1=O | 0 | x | -9 | -6 | -4 | x | x
OC[C@@H]1[C@@H](c2ccc(-c3cccnc3)cc2)[C@@H]2CN(Cc3ccccn3)CCCCN12 | 1.5* | x | -12 | 0 | 2 | 0.022 | i
SMILES | FGF22 binding-1 | Env fusion inh | S100A4 MyoIIA | E-sel inducer | CFTR F508del cor | FGF22 binding-2 | TSA no protein | others
COc1ccc2c(c1)CCc1c(C(=O)Nc3ccc(OC)c(OC)c3)noc1-2 | x | -33 | x | x | x | x | x
Cc1[nH]c2ccc(C(=O)OCC(=O)Nc3cccc(S(N)(=O)=O)c3)cc2c1C | 1.6* | 12 | -10 | 0 | -1 | x | i | FGF22 TSA DP=0
O=C1C2C(C(=O)N1CCc1ccccc1)C1C=CC2C12CC2 (stereo not given) | 2.5* | x | 7 | x | -2 | 0.13 | i
Cn1cccc1/C=N/NC(=O)Cc1cccc2ccccc12 | 2.1* | 7 | 3 | x | 3 | 0.066 | i
O=C(C[C@@H]1CC[C@@H](NC(=O)Nc2cc(F)ccc2F)[C@H](CO)O1)NCCCN1CCOCC1 | 39* | 0[16.7 µM] | 10 | 1 | -5 | 0.23[42 µM] | i
COc1cccc(NC(=O)N[C@H]2C=C[C@@H](CC(=O)N3CCN(C)CC3)O[C@H]2CO)c1 | 2.3* | -21[16.7 µM] | -5 | -1 | 1 | 0.12[42 µM] | i
COc1cccc(NC(=O)C2(C)CCN2C(C)C)c1OC (stereo not given) | 0 | -6 | -4 | 5 | 0 | x | x
COCC(=O)N1C[C@@H]2[C@H](c3ccccc31)[C@H](CO)N2C(=O)c1ccccc1F | 1.7* | x | 0 | 0 | -2 | -0.17[42 µM] | i
COCC(=O)N1[C@H](CO)[C@H]2c3ccccc3NC[C@H]21 | 15* | x | -8 | 0 | -1 | 0.036 | i
CN(C)c1ccc(/C=C2\SC(=O)N(CC(O)Cn3c4ccccc4c4ccccc43)C2=O)cc1 (stereo not given) | x | -7 | x | x | x | x | x
